Here are results for two compounds from ChEMBL document CHEMBL1681705, “Optimisation of ITK inhibitors through successive iterative design cycles” (Bioorg Med Chem Lett, 2011).

A word on the inhibition: it is how much of the control response was suppressed.

Experiment [1] deals with Tyrosine-protein kinase ABL1 (Homo sapiens) (UniProt P00519). In words: Inhibition of Abl at 0.1 uM; values are per cent of control.
Experiment [2] deals with Fibroblast growth factor receptor 1 (Homo sapiens) (UniProt P11362). In words: Inhibition of FGFR1 at 0.1 uM; values are per cent of control.
The target in experiment [3] is Mitogen-activated protein kinase 14 (Homo sapiens) (UniProt Q16539). Description: Inhibition of SAPK2a at 0.1 uM; values are per cent of control.
Sequence of Mitogen-activated protein kinase 14 (Homo sapiens) (Q16539 whole entry): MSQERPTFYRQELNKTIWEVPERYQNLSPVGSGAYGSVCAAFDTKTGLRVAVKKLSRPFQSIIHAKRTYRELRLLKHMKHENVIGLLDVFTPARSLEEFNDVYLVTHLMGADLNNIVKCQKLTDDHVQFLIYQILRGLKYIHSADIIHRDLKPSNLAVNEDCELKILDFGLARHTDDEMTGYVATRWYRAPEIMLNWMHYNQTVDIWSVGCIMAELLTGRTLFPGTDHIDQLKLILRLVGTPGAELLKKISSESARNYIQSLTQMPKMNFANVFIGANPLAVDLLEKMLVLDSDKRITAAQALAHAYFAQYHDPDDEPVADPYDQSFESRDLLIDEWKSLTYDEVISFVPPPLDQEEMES
Experiment [4] has as its target Ephrin type-A receptor 5 (Homo sapiens) (UniProt P54756). In words: Inhibition of EphA5 at 1 uM; values are per cent of control.
The target in experiment [5] is Ephrin type-A receptor 4 (Homo sapiens) (UniProt P54764). In words: Inhibition of EphA4 at 0.1 uM; values are per cent of control.
For experiment [6], the target named is Serine/threonine-protein kinase 33 (Homo sapiens) (UniProt Q9BYT3). In words: Inhibition of STK33 at 1 uM; values are per cent of control.
Sequence of Serine/threonine-protein kinase 33 (Homo sapiens) (Q9BYT3 whole entry, looked up): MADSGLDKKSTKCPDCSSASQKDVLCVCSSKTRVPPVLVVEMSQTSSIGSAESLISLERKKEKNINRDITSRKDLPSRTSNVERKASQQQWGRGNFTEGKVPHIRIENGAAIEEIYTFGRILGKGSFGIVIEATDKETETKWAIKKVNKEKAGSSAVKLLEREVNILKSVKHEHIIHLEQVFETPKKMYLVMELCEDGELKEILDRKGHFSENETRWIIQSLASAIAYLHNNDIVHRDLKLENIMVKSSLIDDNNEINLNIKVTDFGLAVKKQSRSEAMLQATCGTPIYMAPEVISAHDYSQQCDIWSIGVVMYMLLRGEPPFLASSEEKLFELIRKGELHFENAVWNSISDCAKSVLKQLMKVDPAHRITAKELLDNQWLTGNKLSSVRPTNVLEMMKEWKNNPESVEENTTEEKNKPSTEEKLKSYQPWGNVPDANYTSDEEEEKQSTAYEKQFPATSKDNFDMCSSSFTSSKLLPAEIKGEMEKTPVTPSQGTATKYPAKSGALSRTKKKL
Experiment [7] has as its target T1, Interleukin-1 receptor-associated kinase 4 (Homo sapiens) (UniProt Q9NWZ3).
T1 sequence (whole entry): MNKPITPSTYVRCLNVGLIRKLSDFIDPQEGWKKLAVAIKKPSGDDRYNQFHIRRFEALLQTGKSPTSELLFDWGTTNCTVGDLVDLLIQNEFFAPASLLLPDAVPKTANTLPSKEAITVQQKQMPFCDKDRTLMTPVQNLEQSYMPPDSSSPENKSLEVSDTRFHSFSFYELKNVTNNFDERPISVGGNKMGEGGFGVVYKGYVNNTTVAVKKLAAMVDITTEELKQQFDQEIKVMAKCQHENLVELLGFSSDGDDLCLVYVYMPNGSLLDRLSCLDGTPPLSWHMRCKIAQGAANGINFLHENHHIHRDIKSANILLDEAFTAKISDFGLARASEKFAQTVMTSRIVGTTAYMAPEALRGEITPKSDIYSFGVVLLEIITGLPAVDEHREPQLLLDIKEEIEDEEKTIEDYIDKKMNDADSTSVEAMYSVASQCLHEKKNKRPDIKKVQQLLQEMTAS
In words: Inhibition of IRAK4 at 0.1 uM; values are per cent of control.

For experiment [8], the target named is Protein kinase C alpha type (Homo sapiens) (UniProt P17252). Description: Inhibition of PKCalpha at 1 uM; values are per cent of control.
Experiment [9] has as its target Tyrosine-protein kinase CSK (Homo sapiens) (UniProt P41240). Description: Inhibition of CSK at 1 uM; values are per cent of control.
For experiment [10], the target named is Tyrosine-protein kinase BTK (Homo sapiens) (UniProt Q06187). In words: Inhibition of BTK at 1 uM; values are per cent of control.
In experiment [11] the target is T1, Interleukin-1 receptor-associated kinase 4 (Homo sapiens). Description: Inhibition of IRAK4 at 1 uM. The procedure, abridged: (§1)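 Single-point profiling in a panel of 108 kinases. Each selected inhibitor was tested at two concentrations, 0.1 and 1.0 micromolar. Values are reported as inhibition at each concentration.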
Experiment [12] deals with Interleukin-1 receptor-associated kinase 1 (Homo sapiens) (UniProt P51617). Description: Inhibition of IRAK1 at 1 uM. An outline of the steps:
as §1

Experiment [13] concerns the target RAC-alpha serine/threonine-protein kinase (Homo sapiens) (UniProt P31749). In words: Inhibition of PKBalpha at 0.1 uM; values are per cent of control.
The target of experiment [14] is Ribosomal protein S6 kinase alpha-4 (Homo sapiens) (UniProt O75676). In words: Inhibition of MSK2 at 0.1 uM; values are per cent of control.
Sequence of Ribosomal protein S6 kinase alpha-4 (Homo sapiens) (O75676 whole entry, looked up): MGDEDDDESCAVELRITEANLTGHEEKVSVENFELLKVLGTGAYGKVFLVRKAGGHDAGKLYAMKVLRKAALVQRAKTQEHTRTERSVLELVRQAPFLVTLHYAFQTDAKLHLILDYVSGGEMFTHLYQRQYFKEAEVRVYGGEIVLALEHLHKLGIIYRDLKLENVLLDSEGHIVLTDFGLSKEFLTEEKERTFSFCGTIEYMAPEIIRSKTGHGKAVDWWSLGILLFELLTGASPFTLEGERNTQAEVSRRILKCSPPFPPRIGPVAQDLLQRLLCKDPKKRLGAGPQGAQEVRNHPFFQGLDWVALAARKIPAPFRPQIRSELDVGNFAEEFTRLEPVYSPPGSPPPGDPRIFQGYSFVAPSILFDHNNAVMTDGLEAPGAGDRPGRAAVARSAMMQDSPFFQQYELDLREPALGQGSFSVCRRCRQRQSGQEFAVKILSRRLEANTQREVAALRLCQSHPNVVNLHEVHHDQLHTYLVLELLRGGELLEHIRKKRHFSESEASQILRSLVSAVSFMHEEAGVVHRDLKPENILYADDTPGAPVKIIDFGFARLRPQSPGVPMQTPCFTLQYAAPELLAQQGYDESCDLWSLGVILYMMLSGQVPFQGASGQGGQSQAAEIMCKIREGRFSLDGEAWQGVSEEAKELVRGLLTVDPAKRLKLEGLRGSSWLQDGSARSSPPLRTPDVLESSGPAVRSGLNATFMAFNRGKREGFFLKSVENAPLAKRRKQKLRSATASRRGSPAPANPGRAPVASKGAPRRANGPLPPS
Experiment [15] addresses Serine/threonine-protein kinase PLK3 (Homo sapiens) (UniProt Q9H4B4). Description: Inhibition of Plk3 at 1 uM; values are per cent of control.
Experiment [16] concerns the target Vascular endothelial growth factor receptor 2 (Homo sapiens) (UniProt P35968). In words: Inhibition of KDR at 0.1 uM; values are per cent of control.
The target of experiment [17] is T2, cGMP-dependent protein kinase 1 (Homo sapiens) (UniProt Q13976).
T2 sequence (whole entry): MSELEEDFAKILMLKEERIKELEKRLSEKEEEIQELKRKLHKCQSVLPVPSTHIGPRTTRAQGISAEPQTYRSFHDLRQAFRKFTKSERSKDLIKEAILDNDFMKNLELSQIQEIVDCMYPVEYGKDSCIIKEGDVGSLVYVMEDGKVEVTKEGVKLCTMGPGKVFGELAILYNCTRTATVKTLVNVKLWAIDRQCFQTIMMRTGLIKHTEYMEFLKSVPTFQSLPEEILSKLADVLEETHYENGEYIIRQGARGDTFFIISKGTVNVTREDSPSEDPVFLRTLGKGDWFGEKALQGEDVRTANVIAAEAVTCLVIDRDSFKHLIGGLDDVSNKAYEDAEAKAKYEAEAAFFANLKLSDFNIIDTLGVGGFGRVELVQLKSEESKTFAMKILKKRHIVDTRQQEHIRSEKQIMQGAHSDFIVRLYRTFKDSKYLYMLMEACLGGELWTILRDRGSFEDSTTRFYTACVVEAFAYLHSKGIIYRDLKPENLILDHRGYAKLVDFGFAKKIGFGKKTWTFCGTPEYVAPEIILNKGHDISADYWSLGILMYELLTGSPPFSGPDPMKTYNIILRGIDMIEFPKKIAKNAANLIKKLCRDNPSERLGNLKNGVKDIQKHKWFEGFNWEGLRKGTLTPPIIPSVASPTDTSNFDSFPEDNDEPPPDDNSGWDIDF
Description: Inhibition of PKG1beta at 1 uM; values are per cent of control.

In experiment [18] the target is Ephrin type-A receptor 2 (Homo sapiens) (UniProt P29317). Description: Inhibition of EphA2 at 0.1 uM; values are per cent of control.
Experiment [19] addresses Serine/threonine-protein kinase N2 (Homo sapiens) (UniProt Q16513). In words: Inhibition of PRK2 at 1 uM; values are per cent of control.
Experiment [20] concerns the target Calcium/calmodulin-dependent protein kinase type 1 (Homo sapiens) (UniProt Q14012). In words: Inhibition of CaMK1 at 1 uM; values are per cent of control.
For experiment [21], the target named is Mitogen-activated protein kinase 9 (Homo sapiens) (UniProt P45984). Description: Inhibition of JNK2a2 at 1 uM. To be noted: values are per cent of control.
Experiment [22] addresses Angiopoietin-1 receptor (Homo sapiens) (UniProt Q02763). Description: Inhibition of Tie2 at 1 uM; values are per cent of control.

Sequence of Angiopoietin-1 receptor (Homo sapiens) (Q02763 whole entry): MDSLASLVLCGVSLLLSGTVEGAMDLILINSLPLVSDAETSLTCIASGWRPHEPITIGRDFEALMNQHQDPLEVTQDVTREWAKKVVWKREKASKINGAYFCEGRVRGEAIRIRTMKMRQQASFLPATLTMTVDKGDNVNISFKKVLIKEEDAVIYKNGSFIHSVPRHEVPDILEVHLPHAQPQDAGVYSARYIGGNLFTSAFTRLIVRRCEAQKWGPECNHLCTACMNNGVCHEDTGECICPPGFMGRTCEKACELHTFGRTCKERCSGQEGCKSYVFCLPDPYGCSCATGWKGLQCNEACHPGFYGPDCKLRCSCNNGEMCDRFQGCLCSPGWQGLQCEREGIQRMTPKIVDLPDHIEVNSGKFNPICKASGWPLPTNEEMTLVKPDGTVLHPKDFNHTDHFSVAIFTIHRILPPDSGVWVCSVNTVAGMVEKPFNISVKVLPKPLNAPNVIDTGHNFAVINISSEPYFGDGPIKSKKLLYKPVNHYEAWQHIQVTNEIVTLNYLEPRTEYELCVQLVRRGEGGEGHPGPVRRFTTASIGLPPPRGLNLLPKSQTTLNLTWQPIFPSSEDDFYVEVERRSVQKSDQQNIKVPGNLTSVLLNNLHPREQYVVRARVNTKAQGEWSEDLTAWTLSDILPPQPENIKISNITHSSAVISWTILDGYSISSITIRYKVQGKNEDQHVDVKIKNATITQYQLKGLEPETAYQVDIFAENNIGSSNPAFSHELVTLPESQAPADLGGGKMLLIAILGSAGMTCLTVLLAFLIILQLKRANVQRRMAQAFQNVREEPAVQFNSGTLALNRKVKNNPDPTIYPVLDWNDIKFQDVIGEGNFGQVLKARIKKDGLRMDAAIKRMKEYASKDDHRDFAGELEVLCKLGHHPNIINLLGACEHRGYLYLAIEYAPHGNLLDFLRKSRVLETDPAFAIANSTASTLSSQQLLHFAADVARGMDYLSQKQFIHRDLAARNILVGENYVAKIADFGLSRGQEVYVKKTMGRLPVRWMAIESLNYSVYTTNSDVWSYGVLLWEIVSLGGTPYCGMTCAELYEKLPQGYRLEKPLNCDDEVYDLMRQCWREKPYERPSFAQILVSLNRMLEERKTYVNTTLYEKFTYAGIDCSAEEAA
Sequence of Serine/threonine-protein kinase PLK3 (Homo sapiens) (Q9H4B4 whole entry, looked up): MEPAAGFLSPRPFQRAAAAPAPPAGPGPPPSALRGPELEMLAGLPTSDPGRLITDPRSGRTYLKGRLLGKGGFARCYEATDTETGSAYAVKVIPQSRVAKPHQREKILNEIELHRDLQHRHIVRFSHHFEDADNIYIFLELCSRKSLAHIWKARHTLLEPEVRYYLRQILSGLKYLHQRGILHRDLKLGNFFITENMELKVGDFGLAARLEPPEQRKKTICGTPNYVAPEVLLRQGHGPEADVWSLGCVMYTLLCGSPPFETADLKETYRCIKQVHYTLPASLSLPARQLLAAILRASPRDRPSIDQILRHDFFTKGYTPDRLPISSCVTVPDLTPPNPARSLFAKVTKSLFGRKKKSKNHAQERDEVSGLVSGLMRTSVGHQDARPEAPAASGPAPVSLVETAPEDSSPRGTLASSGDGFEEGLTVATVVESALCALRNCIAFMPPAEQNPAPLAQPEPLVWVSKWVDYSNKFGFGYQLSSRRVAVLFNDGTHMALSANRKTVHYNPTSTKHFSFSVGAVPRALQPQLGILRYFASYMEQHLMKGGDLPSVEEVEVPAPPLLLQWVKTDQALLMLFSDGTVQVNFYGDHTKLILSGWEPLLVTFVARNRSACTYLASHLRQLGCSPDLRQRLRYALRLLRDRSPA
Sequence of RAC-alpha serine/threonine-protein kinase (Homo sapiens) (P31749 whole entry): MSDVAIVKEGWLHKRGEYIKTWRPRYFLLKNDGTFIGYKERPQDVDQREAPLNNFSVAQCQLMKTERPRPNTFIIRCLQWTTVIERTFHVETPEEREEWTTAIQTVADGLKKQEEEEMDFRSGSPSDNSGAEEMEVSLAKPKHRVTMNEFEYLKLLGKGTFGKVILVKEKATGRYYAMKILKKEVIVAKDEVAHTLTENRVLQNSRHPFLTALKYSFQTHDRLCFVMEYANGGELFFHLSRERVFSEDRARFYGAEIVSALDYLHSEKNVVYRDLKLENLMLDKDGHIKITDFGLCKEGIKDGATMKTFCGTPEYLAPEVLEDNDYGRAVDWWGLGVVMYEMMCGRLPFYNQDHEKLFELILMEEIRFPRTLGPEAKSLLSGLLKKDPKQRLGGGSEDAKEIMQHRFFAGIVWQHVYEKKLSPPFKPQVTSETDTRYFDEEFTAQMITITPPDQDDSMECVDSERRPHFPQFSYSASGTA
Sequence of Serine/threonine-protein kinase N2 (Homo sapiens) (Q16513 whole entry, looked up): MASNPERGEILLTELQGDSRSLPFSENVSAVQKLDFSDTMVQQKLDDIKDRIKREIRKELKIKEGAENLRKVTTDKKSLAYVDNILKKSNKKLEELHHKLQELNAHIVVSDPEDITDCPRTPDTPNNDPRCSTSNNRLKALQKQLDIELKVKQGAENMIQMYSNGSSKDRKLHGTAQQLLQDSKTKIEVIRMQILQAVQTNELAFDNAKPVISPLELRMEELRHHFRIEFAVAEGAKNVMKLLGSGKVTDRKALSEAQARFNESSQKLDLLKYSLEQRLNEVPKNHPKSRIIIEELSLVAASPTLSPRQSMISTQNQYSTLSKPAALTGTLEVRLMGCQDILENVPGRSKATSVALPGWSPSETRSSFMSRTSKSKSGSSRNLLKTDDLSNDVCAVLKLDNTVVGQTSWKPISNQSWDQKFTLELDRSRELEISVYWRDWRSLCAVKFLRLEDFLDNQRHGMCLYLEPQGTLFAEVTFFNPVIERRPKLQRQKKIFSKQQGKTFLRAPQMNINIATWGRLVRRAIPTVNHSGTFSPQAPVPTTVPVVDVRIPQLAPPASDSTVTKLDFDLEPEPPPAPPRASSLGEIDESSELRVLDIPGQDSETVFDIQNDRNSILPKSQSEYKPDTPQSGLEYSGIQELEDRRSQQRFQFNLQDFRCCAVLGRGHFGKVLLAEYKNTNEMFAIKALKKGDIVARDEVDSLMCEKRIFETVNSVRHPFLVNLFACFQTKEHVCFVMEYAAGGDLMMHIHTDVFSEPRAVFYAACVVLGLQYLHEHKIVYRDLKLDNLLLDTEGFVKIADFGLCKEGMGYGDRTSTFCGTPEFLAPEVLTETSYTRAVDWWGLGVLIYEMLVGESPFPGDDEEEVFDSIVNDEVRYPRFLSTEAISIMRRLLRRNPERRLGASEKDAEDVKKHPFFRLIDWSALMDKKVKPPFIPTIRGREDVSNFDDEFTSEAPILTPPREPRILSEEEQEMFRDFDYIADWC

For the compound `Cc1ccc2cc(-c3n[nH]c4ccc(NC5CCNC5)cc34)[nH]c2c1` (centres undefined), the residual activity came to 3% in experiment [1]; 0% in experiment [2]; 105% in experiment [3]; 50% in experiment [4]; 98% in [5]; 6% in [6]. Further, the residual activity in experiment [7] is 6%; in experiment [8], 27%; in [9], 56%; in experiment [10] it was 10%; in experiment [13], 95%; in experiment [14], 39%. The residual activity turned out to be 100% in [15]; 28% in experiment [16]; 43% in experiment [17]; 47% in [18]; 49% in experiment [19]; 24% in experiment [20]. Also, the residual activity in experiment [21] is 87%; in experiment [22], 1%. The values for the inhibition in experiment [11] and in [12] were 0% and 7%, respectively.
For `Cc1ccc2cc(-c3n[nH]c4ccc(NC5CCN(Cc6ccccc6)CC5)cc34)[nH]c2c1`, the residual activity turned out to be 18% in experiment [1]; 2% in [2]; 89% in experiment [3]; 22% in experiment [4]; 99% in experiment [5]; 4% in [6]. In addition, the residual activity in experiment [7] is 25%; in experiment [8], 36%; in [9], 95%; in experiment [10], -4%; in [13], 96%; in [14] it was 106%. Besides, the residual activity was 117% in experiment [15]; 45% in experiment [16]; 45% in experiment [17]; 25% in experiment [18]; 3% in experiment [19]; 78% in experiment [20]. Also, the residual activity is 88% in experiment [21] and 8% in [22]. For the same compound, the inhibition in experiment [11] was 3%; in [12], 9%.
